Legend:
[1] = tested on: Human immunodeficiency virus 1; experiment: Antiviral activity against HIV1 isolate 200 harboring reverse transcriptase M41L/L210W/T215Y mutant gene by phenosense assay relative to wild type; format: functional
Summary of the method: (§1)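 Recombinant-virus PhenoSense HIV assay run on a panel of 30 NRTI-resistant HIV-1 mutants and two wild-type viruses. Each virus is tested across increasing drug concentrations to give an inhibition curve and EC50. Fold change is the test recombinant EC50 divided by the EC50 of the drug-sensitive wild-type reference virus.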

[2] = tested on: Human immunodeficiency virus 1; experiment: Antiviral activity against HIV1 isolate 063 harboring reverse transcriptase M41L/D67N/K70R/M184V/L210W/T215Y/K219E mutant gene by phenosense assay; format: functional, organism-based; details: Human immunodeficiency virus 1, isolate 063; summary of the method: as §1
[3] = tested on: Human immunodeficiency virus 1; experiment: Antiviral activity against HIV1 isolate 071 harboring reverse transcriptase 65R/S68N/184V mutant gene by phenosense assay; format: functional, organism-based; details: Human immunodeficiency virus 1, isolate 071; summary of the method: as §1
[4] = tested on: Human immunodeficiency virus 1; experiment: Antiviral activity against HIV1 isolate 192 harboring reverse transcriptase M41L/T215Y mutant gene by phenosense assay relative to wild type; format: functional; summary of the method: as §1
[5] = tested on: Human immunodeficiency virus 1; experiment: Antiviral activity against HIV1 isolate 070 harboring reverse transcriptase 65R/S68G mutant gene by phenosense assay; format: functional, organism-based; details: Human immunodeficiency virus 1, isolate 070; summary of the method: as §1
[6] = tested on: Human immunodeficiency virus 1; experiment: Antiviral activity against HIV1 isolate 203 harboring reverse transcriptase M41L/L210W/T215Y/M184V mutant gene by phenosense assay; format: functional, organism-based; details: Human immunodeficiency virus 1, isolate 203
Summary of the method: (§2)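 PhenoSense HIV recombinant virus assay: patient-derived HIV-1 with major NRTI resistance mutations tested against increasing drug concentrations to give inhibition curves. EC50 is the concentration giving 50% inhibition. Fold change is the test recombinant EC50 divided by the EC50 of a drug-sensitive wild-type reference virus. Panel of 30 NRTI-resistant isolates plus two wild-type viruses.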

[7] = tested on: Human immunodeficiency virus 1; experiment: Antiviral activity against HIV1 isolate 153 harboring reverse transcriptase L74V mutant gene by phenosense assay relative to wild type; format: functional; summary of the method: as §1
[8] = tested on: Human immunodeficiency virus 1; experiment: Antiviral activity against HIV1 isolate 162 harboring reverse transcriptase A62V/V75I/F77L/Y115F/F116Y/Q151M/M184V mutant gene by phenosense assay relative to wild type; format: functional; summary of the method: as §1
[9] = tested on: Human immunodeficiency virus 1; experiment: Antiviral activity against HIV1 isolate 058 harboring reverse transcriptase M41L/D67N/K70R/L210W/T215F/K219Q mutant gene by phenosense assay; format: functional, organism-based; details: Human immunodeficiency virus 1, isolate 058; summary of the method: as §1
[10] = tested on: Human immunodeficiency virus 1; experiment: Antiviral activity against HIV1 isolate 180 harboring reverse transcriptase K65R mutant gene obtained as site-directed mutant of NL4-3 by phenosense assay relative to wild type; format: functional; summary of the method: as §1
[11] = tested on: Human immunodeficiency virus 1; experiment: Antiviral activity against HIV1 isolate 215 harboring reverse transcriptase D67N/K70E mutant gene by phenosense assay; format: functional, organism-based; details: Human immunodeficiency virus 1, isolate 215; summary of the method: as §2
[12] = tested on: Human immunodeficiency virus 1; experiment: Antiviral activity against HIV1 isolate 069 harboring reverse transcriptase D67E/T69SSG/V75M/M184V/L210W/T215Y mutant gene by phenosense assay relative to wild type; format: functional; summary of the method: as §1
[13] = tested on: Human immunodeficiency virus 1; experiment: Antiviral activity against HIV1 isolate 201 harboring reverse transcriptase M41L/L210W/T215Y mutant gene by phenosense assay; format: functional, organism-based; details: Human immunodeficiency virus 1, isolate 201; summary of the method: as §1
[14] = tested on: Human immunodeficiency virus 1; experiment: Antiviral activity against HIV1 isolate 185 harboring reverse transcriptase T215Y mutant gene by phenosense assay relative to wild type; format: functional; summary of the method: as §1
[15] = tested on: Human immunodeficiency virus 1; experiment: Antiviral activity against HIV1 isolate 206 harboring reverse transcriptase D67N/K70R mutant gene by phenosense assay; format: functional, organism-based; details: Human immunodeficiency virus 1, isolate 206; summary of the method: as §2
[16] = tested on: Human immunodeficiency virus 1; experiment: Antiviral activity against HIV1 isolate 200 harboring reverse transcriptase M41L/L210W/T215Y mutant gene by phenosense assay; format: functional, organism-based; details: Human immunodeficiency virus 1, isolate 200; summary of the method: as §1
[17] = tested on: Human immunodeficiency virus 1; experiment: Antiviral activity against HIV1 isolate 174 harboring reverse transcriptase M184V mutant gene obtained as site-directed mutant of NL4-3 by phenosense assay; format: functional, organism-based; details: Human immunodeficiency virus 1, isolate 174; summary of the method: as §1
[18] = tested on: Human immunodeficiency virus 1; experiment: Antiviral activity against HIV1 isolate 204 harboring reverse transcriptase M41L/L210W/T215Y/M184V mutant gene by phenosense assay relative to wild type; format: functional; summary of the method: as §2
[19] = tested on: Human immunodeficiency virus 1; experiment: Antiviral activity against HIV1 isolate 070 harboring reverse transcriptase 65R/S68G mutant gene by phenosense assay relative to wild type; format: functional; summary of the method: as §1
[20] = tested on: Human immunodeficiency virus 1; experiment: Antiviral activity against HIV1 isolate 066 harboring reverse transcriptase 184V mutant gene by phenosense assay; format: functional, organism-based; details: Human immunodeficiency virus 1, isolate 066; summary of the method: as §1
[21] = tested on: Human immunodeficiency virus 1; experiment: Antiviral activity against HIV1 isolate 188 harboring reverse transcriptase T215Y/M184V mutant gene by phenosense assay; format: functional, organism-based; details: Human immunodeficiency virus 1, isolate 188; summary of the method: as §1
[22] = tested on: Human immunodeficiency virus 1; experiment: Antiviral activity against HIV1 isolate 174 harboring reverse transcriptase M184V mutant gene obtained as site-directed mutant of NL4-3 by phenosense assay relative to wild type; format: functional; summary of the method: as §1
[23] = tested on: Human immunodeficiency virus 1; experiment: Antiviral activity against HIV1 isolate 160 harboring reverse transcriptase S68G/V75(I/T)/F77L/Y115F/F116Y /Q151M mutant gene by phenosense assay; format: functional, organism-based; details: Human immunodeficiency virus 1, isolate 160; summary of the method: as §1
[24] = tested on: Human immunodeficiency virus 1; experiment: Antiviral activity against HIV1 isolate 204 harboring reverse transcriptase M41L/L210W/T215Y/M184V mutant gene by phenosense assay; format: functional, organism-based; details: Human immunodeficiency virus 1, isolate 204; summary of the method: as §2
[25] = tested on: Human immunodeficiency virus 1; experiment: Antiviral activity against HIV1 isolate 166 harboring reverse transcriptase L74V mutant gene obtained as site-directed mutant of NL4-3 by phenosense assay relative to wild type; format: functional; summary of the method: as §1
[26] = tested on: Human immunodeficiency virus 1; experiment: Antiviral activity against HIV1 isolate 058 harboring reverse transcriptase M41L/D67N/K70R/L210W/T215F/K219Q mutant gene by phenosense assay relative to wild type; format: functional; summary of the method: as §1

Row | Compound | fold change (FC) [1] | EC50 [2] [µM] | EC50 [3] [µM] | fold change (FC) [4] | EC50 [5] [µM] | EC50 [6] [µM] | fold change (FC) [7] | fold change (FC) [8] | EC50 [9] [µM] | fold change (FC) [10] | EC50 [11] [µM] | fold change (FC) [12] | EC50 [13] [µM] | fold change (FC) [14] | EC50 [15] [µM] | EC50 [16] [µM] | EC50 [17] [µM] | fold change (FC) [18] | fold change (FC) [19] | EC50 [20] [µM] | other results
1 | Nc1nc(NC2CC2)c2ncn([C@H]3C=C[C@@H](CO)C3)c2n1 [ABACAVIR] | 2.8 | 14 | 12 | 1.9 | 5.7 | 8.2 | 1.9 | >29 | 7.9 | 2.6 | 2.4 | 26 | 4.2 | 2.1 | 2.5 | 5 | 4.7 | 5 | 3.2 | 4.8 | EC50 [21]: 7.6 µM; fold change (FC) [22]: 2.6; EC50 [23]: 34 µM; EC50 [24]: 8.9 µM; fold change (FC) [25]: 1.9; fold change (FC) [26]: 4.4
2 | O=c1[nH]cnc2c1ncn2[C@H]1CC[C@@H](CO)O1 [DIDANOSINE] | 1.4 | 11 | 14 | 1.1 | 9.2 | 8.2 | 1.6 | 11 | 8.8 | 2 | 7.7 | 4.4 | 5.9 | 1.1 | 6.6 | 7.5 | 6.8 | 1.6 | 1.7 | 7.6 | EC50 [21]: 7.9 µM; fold change (FC) [22]: 1.2; EC50 [23]: 63 µM; EC50 [24]: 8.6 µM; fold change (FC) [25]: 1.5; fold change (FC) [26]: 1.6
3 | Nc1nc(=O)n([C@@H]2CS[C@H](CO)O2)cc1F [EMTRICITABINE] | 3.7 | > 100 | > 100 | 2.7 | 19 | > 100 | 1.9 | >88 | 5.7 | 11 | 3.4 | >88 | 2.2 | 2.3 | 3.3 | 4.2 | > 100 | >88 | 17 | > 100 | EC50 [21]: > 100 µM; fold change (FC) [22]: >88; EC50 [23]: 35 µM; EC50 [24]: > 100 µM; fold change (FC) [25]: 1.5; fold change (FC) [26]: 5
